We go through five compounds from ChEMBL document CHEMBL4414649, “Microbial Transformation of Cycloastragenol and Astragenol by Endophytic Fungi Isolated from Astragalus Species” (J Nat Prod, 2019).

Experiment [1] has as its target Telomerase reverse transcriptase (Homo sapiens) (UniProt O14746). Briefly: Activation of telomerase activity in human neonatal primary epidermal keratinocytes assessed as fold change at 0.1 nM after 24 hrs by PCR-based TRAP assay relative to untreated control. An outline of the steps: (§1)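 HEKn cells from ATCC, grown in dermal basal cell medium with keratinocyte growth supplements. Seeded, medium refreshed next day, then treated 24 h the following day (0.1–30 nM; DMSO control). 2 × 10^5 harvested cells lysed on ice 30 min, lysate spun 16000g 20 min. Telomerase measured by TRAP PCR-ELISA, absorbance at 450 nm (reference ~690 nm). Fold activation versus DMSO-treated cells.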

Experiment [2] shares this target. Kind of experiment: Activation of telomerase activity in human neonatal primary epidermal keratinocytes assessed as fold change at 0.1 to 30 nM after 24 hrs by PCR-based TRAP assay relative to untreated control. A digest of the protocol: as §1
The target is the same in experiment [3]. Kind of experiment: Activation of telomerase activity in human neonatal primary epidermal keratinocytes assessed as fold change at 2 nM after 24 hrs by PCR-based TRAP assay relative to untreated control. A digest of the protocol: as §1
Experiment [4] has the same target. Kind of experiment: Activation of telomerase activity in human neonatal primary epidermal keratinocytes assessed as fold change at 0.5 nM after 24 hrs by PCR-based TRAP assay relative to untreated control. A digest of the protocol:
as §1

Chain of Telomerase reverse transcriptase (Homo sapiens) (O14746 whole entry): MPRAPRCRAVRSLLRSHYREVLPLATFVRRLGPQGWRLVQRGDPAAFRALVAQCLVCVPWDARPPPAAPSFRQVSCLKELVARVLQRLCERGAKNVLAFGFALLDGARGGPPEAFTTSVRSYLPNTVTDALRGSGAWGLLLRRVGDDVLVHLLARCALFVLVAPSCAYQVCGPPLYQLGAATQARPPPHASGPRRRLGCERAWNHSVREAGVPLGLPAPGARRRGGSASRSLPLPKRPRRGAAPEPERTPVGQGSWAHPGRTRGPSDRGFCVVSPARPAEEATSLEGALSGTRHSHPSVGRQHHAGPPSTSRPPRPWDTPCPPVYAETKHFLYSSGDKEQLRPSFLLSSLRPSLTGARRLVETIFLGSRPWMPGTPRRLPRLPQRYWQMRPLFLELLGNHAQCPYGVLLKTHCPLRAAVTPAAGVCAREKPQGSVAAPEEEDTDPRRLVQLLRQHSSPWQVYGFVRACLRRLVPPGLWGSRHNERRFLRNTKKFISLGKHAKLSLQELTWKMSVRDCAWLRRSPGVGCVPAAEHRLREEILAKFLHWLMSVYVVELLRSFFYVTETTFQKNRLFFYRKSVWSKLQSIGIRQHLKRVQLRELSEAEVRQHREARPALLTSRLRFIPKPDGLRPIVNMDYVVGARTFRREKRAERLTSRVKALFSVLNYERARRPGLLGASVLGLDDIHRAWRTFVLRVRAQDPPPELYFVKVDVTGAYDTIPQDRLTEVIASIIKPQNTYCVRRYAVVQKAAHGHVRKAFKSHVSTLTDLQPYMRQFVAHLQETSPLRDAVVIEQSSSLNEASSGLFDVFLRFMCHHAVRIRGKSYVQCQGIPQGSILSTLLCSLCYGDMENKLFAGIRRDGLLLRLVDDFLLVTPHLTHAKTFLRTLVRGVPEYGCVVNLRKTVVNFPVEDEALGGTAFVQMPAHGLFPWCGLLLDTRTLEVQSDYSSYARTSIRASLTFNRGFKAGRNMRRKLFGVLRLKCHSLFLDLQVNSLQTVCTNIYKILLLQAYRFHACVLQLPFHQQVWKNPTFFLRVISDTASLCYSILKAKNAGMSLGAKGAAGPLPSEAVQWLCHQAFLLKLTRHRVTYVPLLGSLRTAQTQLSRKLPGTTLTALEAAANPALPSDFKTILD

Regarding `CC(C)(O)[C@@H]1CC[C@](C)([C@H]2[C@@H](O)C[C@@]3(CO)[C@@H]4C[C@H](O)[C@H]5C(C)(C)C(=O)CC[C@@]56C[C@@]46CC[C@]23C)O1`, the results for the fold change (FC) in experiment [1] and in experiment [2] were 3.5 and 1.5 to 5.2, respectively.
Turning to `CC(C)(O)[C@@H]1CC[C@](C)([C@H]2[C@@H](O)C[C@@]3(C)[C@@H]4C[C@H](O)[C@H]5C(C)(C)[C@@H](O)CC[C@@]56C[C@@]46CC[C@]23C)O1`, the fold change (FC) in experiment [1] is 1.5; in experiment [3], 5.2; in experiment [2], 1.5 to 5.2.
`CC(C)(O)[C@@H]1CC[C@](C)([C@H]2[C@@H](O)C[C@@]3(C)[C@@H]4C[C@H](O)[C@H]5C(C)(C)[C@@H](O)CC[C@@]56C[C@@]46C[C@H](O)[C@]23C)O1`: the fold change (FC) is 5 in experiment [4] and 1.5 to 5.2 in experiment [2].
Consider `CC(C)(O)[C@@H]1CC[C@](C)([C@H]2[C@@H](O)C[C@@]3(C)[C@@H]4C[C@H](O)[C@H]5C(C)(C)[C@@H](O)CC[C@]5(C)C4=C[C@H](O)[C@]23C)O1`, for which the results for the fold change (FC) in experiment [1] and in experiment [2] were 3.8 and 1.5 to 5.2, respectively.
Consider `CC(C)(O)[C@@H]1CC[C@](C)([C@H]2[C@@H](O)C[C@@]3(C)[C@@H]4C[C@H](O)[C@H]5C(C)(C)C(=O)CC[C@@]56C[C@@]46[C@@H](O)C[C@]23C)O1`, for which the fold change (FC) in experiment [2] lay within 1.5 to 5.2.
